Source: ChEMBL document CHEMBL2321753, “Synthesis and biological evaluation of radioiodinated quinacrine-based derivatives for SPECT imaging of Aβ plaques” (Eur J Med Chem, 2013)
Active and inactive are the calls of the source. The calls are words filed in the database; no cut-off is given here.

Key:
Heart [1] = test: Biodistribution in ddY mouse heart at 0.1 to 0.4 uCi, iv after 10 mins by gamma counting; assay type: ADME, organism-based; details: in vivo
Method in brief: (§1)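 [125I]ligand (0.1–0.4 µCi) in 100 µL PBS (pH 7.4) containing 30 µL DMSO, injected into the tail vein of ddY mice (5 weeks, 22–25 g). Mice sacrificed at 2, 10, 30 and 60 min. Organs removed, weighed and gamma-counted. Values are % injected dose per gram, except stomach as % dose per organ. Mean (SD) of 3–6 mice per time point.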

Blood [2] = test: Biodistribution in ddY mouse blood at 0.1 to 0.4 uCi, iv after 2 mins by gamma counting; assay type: ADME, organism-based; details: in vivo; method in brief: as §1
Stomach [3] = test: Biodistribution in ddY mouse stomach assessed per organ at 0.1 to 0.4 uCi, iv after 10 mins by gamma counting; assay type: ADME, organism-based; details: in vivo; method in brief: as §1
Pancreas [4] = test: Biodistribution in ddY mouse pancreas at 0.1 to 0.4 uCi, iv after 2 mins by gamma counting; assay type: ADME, organism-based; details: in vivo; method in brief: as §1
Intestine [5] = test: Biodistribution in ddY mouse intestine at 0.1 to 0.4 uCi, iv after 10 mins by gamma counting; assay type: ADME, organism-based; details: in vivo; method in brief: as §1
Brain [6] = test: Ratio of drug level in brain after 2 mins to brain after 60 mins in ddY mouse brain at 0.1 to 0.4 uCi, iv; assay type: ADME, organism-based; details: in vivo
Method in brief: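 ddY mice (5 weeks, 22–25 g) given [125I]ligand (0.1–0.4 µCi) iv in PBS/DMSO. Brain radioactivity (% dose/g) measured by gamma counting at 2 and 60 min, and the 2 min/60 min ratio taken as a washout index.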

Liver [7] = test: Biodistribution in ddY mouse liver at 0.1 to 0.4 uCi, iv after 30 mins by gamma counting; assay type: ADME, organism-based; details: in vivo, 0.5 h; method in brief: as §1
Lung [8] = test: Biodistribution in ddY mouse lung at 0.1 to 0.4 uCi, iv after 60 mins by gamma counting; assay type: ADME, organism-based; details: in vivo, 1 h; method in brief: as §1
Spleen [9] = test: Biodistribution in ddY mouse spleen at 0.1 to 0.4 uCi, iv after 2 mins by gamma counting; assay type: ADME, organism-based; details: in vivo; method in brief: as §1
Pancreas [10] = test: Biodistribution in ddY mouse pancreas at 0.1 to 0.4 uCi, iv after 30 mins by gamma counting; assay type: ADME, organism-based; details: in vivo, 0.5 h; method in brief: as §1
Spleen [11] = test: Biodistribution in ddY mouse spleen at 0.1 to 0.4 uCi, iv after 60 mins by gamma counting; assay type: ADME, organism-based; details: in vivo, 1 h; method in brief: as §1
Stomach [12] = test: Biodistribution in ddY mouse stomach assessed per organ at 0.1 to 0.4 uCi, iv after 2 mins by gamma counting; assay type: ADME, organism-based; details: in vivo; method in brief: as §1
Heart [13] = test: Biodistribution in ddY mouse heart at 0.1 to 0.4 uCi, iv after 30 mins by gamma counting; assay type: ADME, organism-based; details: in vivo, 0.5 h; method in brief: as §1
Spleen [14] = test: Biodistribution in ddY mouse spleen at 0.1 to 0.4 uCi, iv after 30 mins by gamma counting; assay type: ADME, organism-based; details: in vivo, 0.5 h; method in brief: as §1
Stomach [15] = test: Biodistribution in ddY mouse stomach assessed per organ at 0.1 to 0.4 uCi, iv after 30 mins by gamma counting; assay type: ADME, organism-based; details: in vivo, 0.5 h; method in brief: as §1
Lung [16] = test: Biodistribution in ddY mouse lung at 0.1 to 0.4 uCi, iv after 2 mins by gamma counting; assay type: ADME, organism-based; details: in vivo; method in brief: as §1
Spleen [17] = test: Biodistribution in ddY mouse spleen at 0.1 to 0.4 uCi, iv after 10 mins by gamma counting; assay type: ADME, organism-based; details: in vivo; method in brief: as §1
Heart [18] = test: Biodistribution in ddY mouse heart at 0.1 to 0.4 uCi, iv after 2 mins by gamma counting; assay type: ADME, organism-based; details: in vivo; method in brief: as §1
Stomach [19] = test: Biodistribution in ddY mouse stomach assessed per organ at 0.1 to 0.4 uCi, iv after 60 mins by gamma counting; assay type: ADME, organism-based; details: in vivo, 1 h; method in brief: as §1
Kidney [20] = test: Biodistribution in ddY mouse kidney at 0.1 to 0.4 uCi, iv after 2 mins by gamma counting; assay type: ADME, organism-based; details: in vivo; method in brief: as §1
[21] = n-octanol-sodium phosphate buffer partition co-efficient, log D of the compound at pH 7.4 by shake flask method; assay type: physicochemical
Method in brief: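 Shake-flask partition between n-octanol and sodium phosphate buffer, pH 7.4, shaken 10 min at room temperature, then centrifuged. Weighed 0.5 mL samples of each layer counted. log D from the ratio of cpm per gram of octanol to cpm per gram of buffer; n = 3.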

Lung [22] = test: Biodistribution in ddY mouse lung at 0.1 to 0.4 uCi, iv after 10 mins by gamma counting; assay type: ADME, organism-based; details: in vivo; method in brief: as §1
Heart [23] = test: Biodistribution in ddY mouse heart at 0.1 to 0.4 uCi, iv after 60 mins by gamma counting; assay type: ADME, organism-based; details: in vivo, 1 h; method in brief: as §1
Liver [24] = test: Biodistribution in ddY mouse liver at 0.1 to 0.4 uCi, iv after 10 mins by gamma counting; assay type: ADME, organism-based; details: in vivo; method in brief: as §1
Liver [25] = test: Biodistribution in ddY mouse liver at 0.1 to 0.4 uCi, iv after 60 mins by gamma counting; assay type: ADME, organism-based; details: in vivo, 1 h; method in brief: as §1
Kidney [26] = test: Biodistribution in ddY mouse kidney at 0.1 to 0.4 uCi, iv after 30 mins by gamma counting; assay type: ADME, organism-based; details: in vivo, 0.5 h; method in brief: as §1
Brain [27] = test: Biodistribution in ddY mouse brain at 0.1 to 0.4 uCi, iv after 10 mins by gamma counting; assay type: ADME, organism-based; details: in vivo; method in brief: as §1
Blood [28] = test: Biodistribution in ddY mouse blood at 0.1 to 0.4 uCi, iv after 60 mins by gamma counting; assay type: ADME, organism-based; details: in vivo, 1 h; method in brief: as §1
Kidney [29] = test: Biodistribution in ddY mouse kidney at 0.1 to 0.4 uCi, iv after 60 mins by gamma counting; assay type: ADME, organism-based; details: in vivo, 1 h; method in brief: as §1
Brain [30] = test: Biodistribution in ddY mouse brain at 0.1 to 0.4 uCi, iv after 2 mins by gamma counting; assay type: ADME, organism-based; details: in vivo; method in brief: as §1
Intestine [31] = test: Biodistribution in ddY mouse intestine at 0.1 to 0.4 uCi, iv after 2 mins by gamma counting; assay type: ADME, organism-based; details: in vivo; method in brief: as §1
Blood [32] = test: Biodistribution in ddY mouse blood at 0.1 to 0.4 uCi, iv after 10 mins by gamma counting; assay type: ADME, organism-based; details: in vivo; method in brief: as §1
Brain [33] = test: Biodistribution in ddY mouse brain at 0.1 to 0.4 uCi, iv after 60 mins by gamma counting; assay type: ADME, organism-based; details: in vivo, 1 h; method in brief: as §1
Liver [34] = test: Biodistribution in ddY mouse liver at 0.1 to 0.4 uCi, iv after 2 mins by gamma counting; assay type: ADME, organism-based; details: in vivo; method in brief: as §1
Kidney [35] = test: Biodistribution in ddY mouse kidney at 0.1 to 0.4 uCi, iv after 10 mins by gamma counting; assay type: ADME, organism-based; details: in vivo; method in brief: as §1
Brain [36] = test: Biodistribution in ddY mouse brain at 0.1 to 0.4 uCi, iv after 30 mins by gamma counting; assay type: ADME, organism-based; details: in vivo, 0.5 h; method in brief: as §1
Lung [37] = test: Biodistribution in ddY mouse lung at 0.1 to 0.4 uCi, iv after 30 mins by gamma counting; assay type: ADME, organism-based; details: in vivo, 0.5 h; method in brief: as §1
Intestine [38] = test: Biodistribution in ddY mouse intestine at 0.1 to 0.4 uCi, iv after 60 mins by gamma counting; assay type: ADME, organism-based; details: in vivo, 1 h; method in brief: as §1
Intestine [39] = test: Biodistribution in ddY mouse intestine at 0.1 to 0.4 uCi, iv after 30 mins by gamma counting; assay type: ADME, organism-based; details: in vivo, 0.5 h; method in brief: as §1
Blood [40] = test: Biodistribution in ddY mouse blood at 0.1 to 0.4 uCi, iv after 30 mins by gamma counting; assay type: ADME, organism-based; details: in vivo, 0.5 h; method in brief: as §1
Pancreas [41] = test: Biodistribution in ddY mouse pancreas at 0.1 to 0.4 uCi, iv after 60 mins by gamma counting; assay type: ADME, organism-based; details: in vivo, 1 h; method in brief: as §1
Pancreas [42] = test: Biodistribution in ddY mouse pancreas at 0.1 to 0.4 uCi, iv after 10 mins by gamma counting; assay type: ADME, organism-based; details: in vivo; method in brief: as §1
Mus musculus [43] = species: Mus musculus; test: Binding affinity to amyloid beta plaques in Tg2576 transgenic mouse brain at 100 uM after 3 to 10 hrs using Thioflavin S staining by fluorescence microscopy; assay type: tissue-based
Method in brief: (§2)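 Brains of female Tg2576 mice (32 months) or wild-type controls (30 months) removed after decapitation and frozen in powdered dry ice. 10 µm sections incubated with compound (100 µM) for 3–10 h, then washed twice for 5 min in 50% EtOH or 50% DMSO. Fluorescence imaged with a GFP filter set (ex 470 nm, em >535 nm). Adjacent sections stained with thioflavin S to confirm plaques.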

Mus musculus [44] = species: Mus musculus; test: Binding affinity to amyloid beta plaques in wild type mouse brain at 100 uM after 3 to 10 hrs using Thioflavin S staining by fluorescence microscopy; assay type: tissue-based; method in brief: as §2
[45] = molecular target: Amyloid-beta precursor protein (Homo sapiens, UniProt P05067); test: Displacement of [125I]IMPY from amyloid beta (1 to 42) (unknown origin) after 3 hrs by gamma counting
Method in brief: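 Filtered through GF/B filters and bound radioactivity gamma-counted. IC50 from displacement curves of three independent experiments; Ki calculated with the Cheng–Prusoff equation.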

Chain of Amyloid-beta precursor protein (P05067 whole entry): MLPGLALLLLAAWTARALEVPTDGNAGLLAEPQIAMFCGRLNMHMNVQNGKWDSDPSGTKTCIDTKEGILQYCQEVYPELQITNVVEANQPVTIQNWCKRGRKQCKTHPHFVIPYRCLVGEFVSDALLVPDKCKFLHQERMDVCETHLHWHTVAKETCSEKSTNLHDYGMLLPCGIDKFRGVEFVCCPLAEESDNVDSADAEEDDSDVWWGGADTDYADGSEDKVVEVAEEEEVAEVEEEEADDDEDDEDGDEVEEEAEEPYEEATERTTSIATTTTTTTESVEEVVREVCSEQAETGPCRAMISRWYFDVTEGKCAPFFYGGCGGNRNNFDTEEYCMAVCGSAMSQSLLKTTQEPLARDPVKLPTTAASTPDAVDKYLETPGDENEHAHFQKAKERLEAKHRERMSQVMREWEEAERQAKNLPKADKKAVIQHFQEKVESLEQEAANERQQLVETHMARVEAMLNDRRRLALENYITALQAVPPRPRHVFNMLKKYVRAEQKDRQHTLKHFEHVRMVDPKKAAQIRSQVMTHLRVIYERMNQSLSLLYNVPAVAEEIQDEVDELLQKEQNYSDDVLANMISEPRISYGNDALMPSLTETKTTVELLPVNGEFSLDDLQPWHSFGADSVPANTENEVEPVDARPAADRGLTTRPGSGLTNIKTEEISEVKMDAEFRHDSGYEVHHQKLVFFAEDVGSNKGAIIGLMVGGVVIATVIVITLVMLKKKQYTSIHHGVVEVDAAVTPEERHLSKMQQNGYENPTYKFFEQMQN

CNc1c2ccc([125I])cc2nc2ccc(OC)cc12
Drug uptake (Heart [1]): 2.8 % ID/g
Drug uptake (Blood [2]): 1.75 % ID/g
Drug uptake (Stomach [3]): 3.71 %ID
Drug uptake (Pancreas [4]): 6.91 % ID/g
Drug uptake (Intestine [5]): 9.11 % ID/g
Ratio (Brain [6]): 9
Drug uptake (Liver [7]): 8.26 % ID/g
Drug uptake (Lung [8]): 2.3 % ID/g
Drug uptake (Spleen [9]): 7.6 % ID/g
Drug uptake (Pancreas [10]): 3.55 % ID/g
Drug uptake (Spleen [11]): 4.45 % ID/g
Drug uptake (Stomach [12]): 1.71 %ID
Drug uptake (Heart [13]): 1.46 % ID/g
Drug uptake (Spleen [14]): 6.02 % ID/g
Drug uptake (Stomach [15]): 4.63 %ID
Drug uptake (Lung [16]): 15.8 % ID/g
Drug uptake (Spleen [17]): 9.14 % ID/g
Drug uptake (Heart [18]): 7.79 % ID/g
Drug uptake (Stomach [19]): 5.58 %ID
Drug uptake (Kidney [20]): 12.98 % ID/g
logD [21]: 2.14
Drug uptake (Lung [22]): 5.62 % ID/g
Drug uptake (Heart [23]): 0.84 % ID/g
Drug uptake (Liver [24]): 16.41 % ID/g
Drug uptake (Liver [25]): 7.52 % ID/g
Drug uptake (Kidney [26]): 10.25 % ID/g
Drug uptake (Brain [27]): 2.34 % ID/g
Drug uptake (Blood [28]): 0.56 % ID/g
Drug uptake (Kidney [29]): 6 % ID/g
Drug uptake (Brain [30]): 2.97 % ID/g
Drug uptake (Intestine [31]): 3.82 % ID/g
Drug uptake (Blood [32]): 1.18 % ID/g
Drug uptake (Brain [33]): 0.33 % ID/g
Drug uptake (Liver [34]): 17.25 % ID/g
Drug uptake (Kidney [35]): 11.89 % ID/g
Drug uptake (Brain [36]): 0.95 % ID/g
Drug uptake (Lung [37]): 4.38 % ID/g
Drug uptake (Intestine [38]): 23.83 % ID/g
Drug uptake (Intestine [39]): 19.47 % ID/g
Drug uptake (Blood [40]): 0.85 % ID/g
Drug uptake (Pancreas [41]): 1.63 % ID/g
Drug uptake (Pancreas [42]): 6.92 % ID/g

CCN(CC)CCCC(C)Nc1c2ccc(I)cc2nc2ccc(OC)cc12 (stereo not given)
Activity (Mus musculus [43]): Active
Activity (Mus musculus [44]): inactive
Ki [45]: 353 nM
